ChEMBL document CHEMBL4765352, “Discovery of AdipoRon analogues as novel AMPK activators without inhibiting mitochondrial complex I” (Eur J Med Chem, 2020)
Activity calls are given as the source filed them. The rule behind the calls is not given here.

Experiments:
[1] = Induction of glucose consumption in mouse C2C12 cells at 10 uM measured after 12 hrs by glucose oxidase method (reference value: 100 %); assay type: functional
In short: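 Differentiated C2C12 myotubes were switched to DMEM containing 2.75 g/L glucose and treated for 12 h at 37 °C, with cell-free blank wells as reference. Glucose left in the medium was measured by the GOD-POD method at 570 nm. Consumption was derived by subtraction and expressed as percentage of the DMSO group.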

Mus musculus [2] = test: Hypoglycemic activity in 6 hrs fasted normal lean C57BL/6 mouse assessed as reduction in blood glucose level at 100 mg/kg, ig pretreated for 2 hrs followed by glucose challenge and measured up to 90 mins post glucose challenge starting from 120 mins prior to […] by IPGTT; assay type: functional, organism-based; settings: time 210.0 min
In short: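 C57BL/6 mice (male, 8-10 weeks, n=6 per group) fasted 6 h, then given compound or vehicle intragastrically. Two hours later, 20% glucose was injected i.p. at 2 g/kg. Tail-vein glucose read by glucometer at -120, 0, 20, 40, 60 and 90 min, and net AUC calculated. Doses were 25, 50 and 100 mg/kg.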

[3] = Inhibition of bovine heart mitochondrial complex 1 at 10 uM measured every minute for 2 hrs by microplate reader based assay; assay type: tissue-based, Bos taurus; settings: cattle
In short: (§1)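 Bovine heart mitochondria in detergent were captured on a complex I antibody-coated plate for 2 h at room temperature. Phospholipids were added, then complex I solution with compound, rotenone control or DMSO. NADH oxidation was followed as the fall in A340, read every minute for at least 2 h at 30 °C.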

C2C12 = test: Activation of AMPK in mouse C2C12 cells assessed as increase in AMPK phosphorylation at Thr172 residue at 10 uM measured after 2 hrs by Western blot analysis; assay type: cell-based; settings: filed as activator
In short: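 C2C12 myoblasts differentiated in DMEM with 2% horse serum for 5-7 days until myotubes formed. Treated for 2 h, either at 10 μM or across a concentration range, or at 10 μM over a time course. RIPA lysates (~30 µg protein) blotted for p-AMPK/AMPK and p-ACC/ACC, detected by ECL. The p-AMPK/AMPK ratio is expressed as fold of the DMSO vehicle.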

A549 = test: Activation of AMPK in human A549 cells harboring mutant LKB1; assay type: cell-based; settings: filed as activator
Mus musculus [4] = test: Hypoglycemic activity in 6 hrs fasted normal lean C57BL/6 mouse assessed as improved glucose tolerance at 10 mg/kg, ig pretreated for 2 hrs followed by glucose challenge and measured up to 90 mins post glucose challenge starting from 120 mins prior to compound treatment by IPGTT; assay type: functional, organism-based; settings: time 210.0 min
Mus musculus [5] = test: Activation of AMPK in normal lean C57BL/6 mouse assessed as increase in phosphorylated ACC level in skeletal muscle at 100 mg/kg, ig administered for 4 weeks by Western blot analysis; assay type: functional, organism-based; settings: Skeletal muscle tissue
In short: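 Male C57BL/6 mice, 9 weeks old, dosed intragastrically once daily for 4 weeks alongside vehicle controls. Heart and skeletal muscle were homogenized in RIPA buffer with protease/phosphatase inhibitors and centrifuged at 10,600 g for 20 min. About 30 µg protein was blotted for p-AMPK and p-ACC and detected by ECL.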

[6] = Metabolic stability in ICR/CD-1 mouse liver microsomes assessed as compound remaining preincubated for 5 mins followed by NADPH addition and measured up to 45 mins by LC/MS analysis; assay type: ADME, Microsome; settings: time 50 min, read-out: Stabilty
In short: (§2)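 Compound was preincubated with mouse (ICR/CD-1) or human liver microsomes in potassium phosphate buffer at 37 °C for 5 min, then NADPH was added to start the reaction. Samples were quenched with acetonitrile containing tolbutamide internal standard at 0, 5, 15, 30 and 45 min. Parent compound measured by LC/MS; ketanserin served as control.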

[7] = Metabolic stability in human liver microsomes assessed as compound remaining preincubated for 5 mins followed by NADPH addition and measured up to 45 mins by LC/MS analysis; assay type: ADME, Microsome; settings: time 50 min, read-out: Stabilty; in short: as §2
[8] = Metabolic stability in human liver microsomes assessed as half life preincubated for 5 mins followed by NADPH addition and measured up to 45 mins by LC/MS analysis; assay type: ADME, Microsome; settings: time 50 min; in short: as §2
[9] = Metabolic stability in ICR/CD-1 mouse liver microsomes assessed as half life preincubated for 5 mins followed by NADPH addition and measured up to 45 mins by LC/MS analysis; assay type: ADME, Microsome; settings: time 50 min; in short: as §2
[10] = Inhibition of bovine heart mitochondrial complex 1 at 5 to 20 uM measured every minute for 2 hrs by microplate reader based assay; assay type: tissue-based, Bos taurus; settings: cattle, dose 5-20 µM; in short: as §1
[11] = Metabolic stability in human liver microsomes assessed as intrinsic clearance preincubated for 5 mins followed by NADPH addition and measured up to 45 mins by LC/MS analysis; assay type: ADME, Microsome; settings: time 50 min, read-out: CLH
In short: (§3)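 Compound and liver microsomes in preheated potassium phosphate buffer, held at 37 °C for 5 min. Reaction started with NADPH and stopped at 0, 5, 15, 30 and 45 min with acetonitrile containing tolbutamide internal standard. Samples centrifuged at 6000 rpm for 15 min, supernatant analysed by LC/MS. Ketanserin run as assay control. Performed by a contract lab.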

[12] = Metabolic stability in ICR/CD-1 mouse liver microsomes assessed as intrinsic clearance preincubated for 5 mins followed by NADPH addition and measured up to 45 mins by LC/MS analysis; assay type: ADME, Microsome; settings: time 50 min, read-out: CLH; in short: as §3
[13] = Inhibition of mitochondrial complex 1 in human HepG2 cells assessed as increase in ADP/ATP ratio at 0.5 uM; assay type: cell-based; settings: hepg2, 0.5 µM
In short: (§4)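 HepG2 cells treated with 10 μM or 0.5 μM compound, or DMSO. Cellular ADP:ATP and AMP:ATP ratios were measured. Three replicates, given as mean ± SD and compared by Student's t test.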

[14] = Inhibition of mitochondrial complex 1 in human HepG2 cells assessed as increase in AMP/ATP ratio at 0.5 uM; assay type: cell-based; settings: hepg2, 0.5 µM; in short: as §4

Structure (SMILES) | Activity [1] [%] | also measured
COc1ccc(NC(=O)NC2CCN(C(=O)C(C)(C)Oc3ccc(Cl)cc3)CC2)cc1 | 134.4 | 
O=C(COc1ccc(C(=O)c2ccccc2)cc1)NC1CCN(Cc2ccccc2)CC1 | 132.4 | Activity (Mus musculus [2]): Active; inhibition (INH) [3]: Active; Activity (C2C12): Active
CC(C)(Oc1ccc(Cl)cc1)C(=O)N1CCC(NC(=O)Nc2cccc(C(F)(F)F)c2)CC1 | 91 | 
Cc1ccc(COc2ccc(NC(=O)C(C)(C)Oc3ccc(Cl)cc3)cc2)cc1 | 102.2 | 
CC(C)(Oc1ccc(Cl)cc1)C(=O)N1CCC(NC(=O)Nc2ccccc2)CC1 | 118 | 
CC(C)(Oc1ccc(Cl)cc1)C(=O)N1CCC(NC(=O)Nc2ccc(OC(F)(F)F)cc2)CC1 | 104.2 | 
CC(C)(Oc1ccc(Cl)cc1)C(=O)Nc1ccc(OCc2ccc(C(C)(C)C)cc2)cc1 | 105.3 | 
CC(C)(Oc1ccc(Cl)cc1)C(=O)N1CCC(NC(=O)Nc2ccc(C(=O)O)cc2)CC1 | 117.7 | 
CC(C)(Oc1ccc(Cl)cc1)C(=O)Nc1ccc(OCc2ccc(S(C)(=O)=O)cc2)cc1 | 144.4 | Activity (C2C12): Active
CC(C)(Oc1ccc(Cl)cc1)C(=O)Nc1ccc(OCc2ccc(Cl)cc2)cc1 | 129 | Activity (C2C12): Active
CC(C)(Oc1ccc(Cl)cc1)C(=O)N1CCC(NC(=O)Nc2ccc(Br)cc2)CC1 | 127.3 | 
CC(C)(Oc1ccc(Cl)cc1)C(=O)N1CCC(NC(=O)Nc2ccc(C#N)cc2)CC1 | 116.2 | 
CC(C)(Oc1ccc(Cl)cc1)C(=O)Nc1ccc(OCc2ccc(Br)cc2)cc1 | 112.7 | 
O[C@@H]1CO[C@H]2[C@@H]1OC[C@H]2Oc1nc2nc(-c3ccc(-c4ccccc4)cc3)c(Cl)cc2[nH]1 |  | Activity (A549): Active; Activity (Mus musculus [4]): Active; Activity (C2C12): Active; Activity (Mus musculus [5]): Active
CC(C)(Oc1ccc(Cl)cc1)C(=O)N1CCC(NC(=O)Nc2ccc(Cl)cc2)CC1 | 104.1 | Activity (C2C12): Active
CC(C)(Oc1ccc(Cl)cc1)C(=O)N1CCC(NC(=O)Nc2ccccc2C(F)(F)F)CC1 | 116.1 | 
Cc1ccc(NC(=O)NC2CCN(C(=O)C(C)(C)Oc3ccc(Cl)cc3)CC2)cc1 | 93.7 | 
CC(C)(Oc1ccc(Cl)cc1)C(=O)Nc1ccc(OCc2ccc(F)cc2)cc1 | 107.6 | 
CCOC(=O)c1ccc(NC(=O)NC2CCN(C(=O)C(C)(C)Oc3ccc(Cl)cc3)CC2)cc1 | 126.1 | 
CC(C)(Oc1ccc(Cl)cc1)C(=O)Nc1ccc(OCc2ccc(C(F)(F)F)cc2)cc1 | 156.1 | remaining at 0.75 h [6]: 91%; remaining at 0.75 h [7]: 93%; half-life [8]: > 120 min; half-life [9]: > 120 min; inhibition (INH) [10]: Active
CC(C)(Oc1ccc(Cl)cc1)C(=O)Nc1ccc(OCc2ccc(OC(F)(F)F)cc2)cc1 | 133.4 | 
CC(C)(Oc1ccc(Cl)cc1)C(=O)N1CCC(NC(=O)Nc2ccc(C(F)(F)F)cc2)CC1 | 137.2 | Activity (C2C12): Active; inhibition (INH) [10]: Not Active
O=C(c1ccc(F)cc1)C1CCN(CCn2c(=O)[nH]c3ccccc3c2=O)CC1 [KETANSERIN] |  | CLint scaled [11]: 71 mL/min/kg; half-life [8]: 25 min; CLint scaled [12]: 258 mL/min/kg; half-life [9]: 21 min
CC(C)(Oc1ccc(Cl)cc1)C(=O)Nc1ccc(OCc2ccc(C(=O)O)cc2)cc1 | 116.5 | 
COC(=O)c1ccc(COc2ccc(NC(=O)C(C)(C)Oc3ccc(Cl)cc3)cc2)cc1 | 124.7 | 
COc1ccc(COc2ccc(NC(=O)C(C)(C)Oc3ccc(Cl)cc3)cc2)cc1 | 134.7 | 
CC(C)(Oc1ccc(Cl)cc1)C(=O)N1CCC(NC(=O)Nc2ccc(F)cc2)CC1 | 119.3 | Activity (C2C12): Active
CC(C)(Oc1ccc(Cl)cc1)C(=O)N1CCC(NC(=O)Nc2ccc(F)c(Cl)c2)CC1 | 116.7 | 
COc1ccc(C(=O)C2CCN(C(=O)c3ccc(C(=O)NC4CCN(Cc5ccc(C#N)cc5)CC4)cn3)CC2)cc1 |  | inhibition (INH) [13]: Active; inhibition (INH) [14]: Active
CC(C)(Oc1ccc(Cl)cc1)C(=O)N1CCC(NC(=O)Nc2ccc([N+](=O)[O-])cc2)CC1 | 115.4 | 
